≈ marks a conversion by molar mass, not a printed value.
Tests used:
Bacillus subtilis [1] = experiment: Inhibition of FtsZ in Bacillus subtilis ATCC 9372 assessed as decrease in cell division by measuring lowest compound concentration at which bacterial filamentation is observed after 5 hrs by phase-contrast light microscopy
Procedure, shortened: (§1)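 Cell division inhibition scored by cell morphology under phase-contrast light microscopy. B. subtilis ATCC9372, E. coli ATCC25922 and S. aureus ATCC25923 were exposed to compound. The lowest concentration giving filamentation (B. subtilis, E. coli) or ballooning (S. aureus) was recorded as the cell division inhibitory concentration.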

Bacillus subtilis [2] = experiment: Antibacterial activity against Bacillus subtilis ATCC 9372 after 24 hrs by broth microdilution method; type: functional; settings: ATCC 9372, 24 h
Procedure, shortened: (§2)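 MIC by standard broth microdilution per NCCLS guidance. Strain panel: B. subtilis ATCC9372 and S. aureus ATCC25923 as standard susceptible strains, S. aureus ATCC29213 as […], S. pyogenes PS as penicillin-susceptible, S. pneumoniae ATCC49619 as standard susceptible, alongside Gram-negative strains.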

Streptococcus pneumoniae = experiment: Antibacterial activity against Streptococcus pneumoniae ATCC 49619 after 24 hrs by broth microdilution method; type: functional; settings: ATCC 49619, 24 h; procedure, shortened: as §2
Streptococcus pyogenes = experiment: Antibacterial activity against penicillin-susceptible Streptococcus pyogenes after 24 hrs by broth microdilution method; type: functional; procedure, shortened: as §2
[3] = target: T1, Cell division protein FtsZ (Staphylococcus aureus) (UniProt P0A031); experiment: Inhibition of FtsZ in Staphylococcus aureus ATCC 25923 assessed as decrease in cell division by measuring lowest compound concentration at which bacterial ballooning is observed after 5 hrs by phase-contrast light microscopy; procedure, shortened: as §1
T1 sequence (whole entry): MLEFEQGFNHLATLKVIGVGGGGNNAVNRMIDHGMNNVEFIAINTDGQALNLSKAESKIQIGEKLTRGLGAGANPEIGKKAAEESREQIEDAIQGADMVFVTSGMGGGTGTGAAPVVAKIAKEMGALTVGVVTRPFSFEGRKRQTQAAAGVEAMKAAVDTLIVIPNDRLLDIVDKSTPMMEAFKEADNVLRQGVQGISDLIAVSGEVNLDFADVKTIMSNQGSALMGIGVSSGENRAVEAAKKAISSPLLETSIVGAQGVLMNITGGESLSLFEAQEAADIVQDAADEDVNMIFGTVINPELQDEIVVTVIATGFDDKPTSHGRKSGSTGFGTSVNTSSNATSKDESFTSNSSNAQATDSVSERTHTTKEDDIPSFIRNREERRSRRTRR

Staphylococcus aureus [4] = experiment: Antibacterial activity against penicillin-resistant Staphylococcus aureus clinical isolate after 24 hrs by broth microdilution method; type: functional
Staphylococcus aureus [5] = experiment: Antibacterial activity against Staphylococcus aureus ATCC 25923 after 24 hrs by broth microdilution method; type: functional; settings: ATCC 25923, 24 h; procedure, shortened: as §2
[6] = tested on: Escherichia coli ATCC 25922; experiment: Inhibition of FtsZ in Escherichia coli ATCC 25922 assessed as decrease in cell division by measuring lowest compound concentration at which bacterial filamentation is observed after 5 hrs by phase-contrast light microscopy; procedure, shortened: as §1
Pseudomonas aeruginosa = experiment: Antibacterial activity against Pseudomonas aeruginosa ATCC 27853 after 24 hrs by broth microdilution method; type: functional; settings: ATCC 27853, 24 h; procedure, shortened: as §2
Escherichia coli = experiment: Antibacterial activity against Escherichia coli ATCC 25922 after 24 hrs by broth microdilution method; type: functional; settings: ATCC 25922, 24 h; procedure, shortened: as §2
Staphylococcus aureus [7] = experiment: Antibacterial activity against Staphylococcus aureus ATCC 29213 after 24 hrs by broth microdilution method; type: functional; settings: ATCC 29213, 24 h; procedure, shortened: as §2

Row | SMILES | INH (Bacillus subtilis [1]) [µg/mL] | MIC (Bacillus subtilis [2]) [µg/mL] | MIC (Streptococcus pneumoniae) [µg/mL] | MIC (Streptococcus pyogenes) [µg/mL] | INH [3] [µg/mL] | MIC (Staphylococcus aureus [4]) [µg/mL] | MIC (Staphylococcus aureus [5]) [µg/mL] | INH [6] [µg/mL] | MIC (Pseudomonas aeruginosa) [µg/mL] | MIC (Escherichia coli) [µg/mL] | MIC (Staphylococcus aureus [7]) [µg/mL]
1 | CC(C)COc1ccc(F)c(C(N)=O)c1F | 32 | 64 (≈ 279 µM) | 128 (≈ 558 µM) | > 128 | 16 | 64 (≈ 279 µM) | 32 (≈ 140 µM) | 64 | 128 (≈ 558 µM) | 256 (≈ 1120 µM) | 128 (≈ 558 µM)
2 | NC(=O)c1c(F)ccc(OCCCn2cnc3cc([N+](=O)[O-])ccc32)c1F | 128 | 256 (≈ 680 µM) | 512 (≈ 1360 µM) | 512 (≈ 1360 µM) | 1020 | 1020 (≈ 2720 µM) | 1020 (≈ 2720 µM) | 512 | 512 (≈ 1360 µM) | 1020 (≈ 2720 µM) | 512 (≈ 1360 µM)
3 | CCCCC(CC)COc1ccc(F)c(C(N)=O)c1F (stereo unspecified) | 0.125 | 0.25 (≈ 0.876 µM) | 64 (≈ 224 µM) | > 128 | 0.25 | 8 (≈ 28 µM) | 1 (≈ 3.5 µM) | 64 | 128 (≈ 449 µM) | 256 (≈ 897 µM) | 8 (≈ 28 µM)
4 | NC(=O)c1c(F)ccc(OC2CCCC2)c1F | 256 | 512 (≈ 2120 µM) | 128 (≈ 531 µM) | > 128 | 256 | 512 (≈ 2120 µM) | 256 (≈ 1060 µM) | 64 | 128 (≈ 531 µM) | 128 (≈ 531 µM) | 256 (≈ 1060 µM)
5 | NC(=O)c1c(F)ccc(OCCn2cnc3cc([N+](=O)[O-])ccc32)c1F | 32 | 64 (≈ 177 µM) | 256 (≈ 707 µM) | 512 (≈ 1410 µM) | 256 | 1020 (≈ 2830 µM) | 256 (≈ 707 µM) | 128 | 512 (≈ 1410 µM) | 256 (≈ 707 µM) | 512 (≈ 1410 µM)
6 | CCOC(=O)COc1ccc(F)c(C(N)=O)c1F | 32 | 64 (≈ 247 µM) | 128 (≈ 494 µM) | > 128 | 64 | 256 (≈ 988 µM) | 128 (≈ 494 µM) | 64 | 128 (≈ 494 µM) | 128 (≈ 494 µM) | 256 (≈ 988 µM)
7 | COc1cc(/C=C/C(=O)CC(=O)/C=C/c2ccc(O)c(OC)c2)ccc1O [CURCUMIN] | 16 | 32 (≈ 86.9 µM) | > 4100 | > 4100 | 1020 | 4100 (≈ 11100 µM) | 2050 (≈ 5560 µM) | 256 | 4100 (≈ 11100 µM) | 512 (≈ 1390 µM) | 4100 (≈ 11100 µM)
8 | NC(=O)c1c(F)ccc(OCCCCCCBr)c1F | 0.5 | 1 (≈ 2.97 µM) | > 128 | 64 (≈ 190 µM) | 1 | 2 (≈ 5.95 µM) | 1 (≈ 2.97 µM) | 64 | 128 (≈ 381 µM) | 128 (≈ 381 µM) | 2 (≈ 5.95 µM)
9 | NC(=O)c1c(F)ccc(OCCCCCBr)c1F | 2 | 16 (≈ 49.7 µM) | 128 (≈ 397 µM) | 128 (≈ 397 µM) | 4 | 16 (≈ 49.7 µM) | 8 (≈ 24.8 µM) | 64 | 256 (≈ 795 µM) | 256 (≈ 795 µM) | 16 (≈ 49.7 µM)
10 | NC(=O)c1c(F)ccc(OCCCCCCCl)c1F | 0.25 | 0.5 (≈ 1.71 µM) | 128 (≈ 439 µM) | > 128 | 0.5 | 8 (≈ 27.4 µM) | 2 (≈ 6.86 µM) | 128 | 256 (≈ 878 µM) | 256 (≈ 878 µM) | 16 (≈ 54.8 µM)
11 | NC(=O)c1c(F)ccc(OCCCCBr)c1F | 1 | 4 (≈ 13 µM) | > 128 | 128 (≈ 415 µM) | 4 | 8 (≈ 26 µM) | 4 (≈ 13 µM) | 64 | 128 (≈ 415 µM) | 128 (≈ 415 µM) | 32 (≈ 104 µM)
12 | NC(=O)c1c(F)ccc(OCCCBr)c1F | 16 | 32 (≈ 109 µM) | > 128 | 64 (≈ 218 µM) | 16 | 32 (≈ 109 µM) | 16 (≈ 54.4 µM) | 64 | 128 (≈ 435 µM) | 128 (≈ 435 µM) | 32 (≈ 109 µM)
13 | NC(=O)c1c(F)ccc(OCc2nc3cc([N+](=O)[O-])ccc3[nH]2)c1F | 64 | 64 (≈ 184 µM) | 256 (≈ 735 µM) | 1020 (≈ 2940 µM) | 128 | 512 (≈ 1470 µM) | 512 (≈ 1470 µM) | 128 | 256 (≈ 735 µM) | 512 (≈ 1470 µM) | 256 (≈ 735 µM)
14 | NC(=O)c1c(F)ccc(O)c1F | 1020 | 1020 (≈ 5920 µM) | 4100 (≈ 23700 µM) | > 4100 | 2050 | 1020 (≈ 5920 µM) | 1020 (≈ 5920 µM) | 512 | 512 (≈ 2960 µM) | 512 (≈ 2960 µM) | 512 (≈ 2960 µM)
15 | CC(C)CCOc1ccc(F)c(C(N)=O)c1F | 4 | 8 (≈ 32.9 µM) | 128 (≈ 526 µM) | > 128 | 4 | 16 (≈ 65.8 µM) | 64 (≈ 263 µM) | 64 | 128 (≈ 526 µM) | 128 (≈ 526 µM) | 16 (≈ 65.8 µM)
16 | CCOCCC(=O)COc1ccc(F)c(C(N)=O)c1F | 32 | 64 (≈ 223 µM) | 128 (≈ 446 µM) | > 128 | 128 | 256 (≈ 891 µM) | 64 (≈ 223 µM) | 64 | 128 (≈ 446 µM) | 256 (≈ 891 µM) | 128 (≈ 446 µM)
17 | NC(=O)c1c(F)ccc(OCCCCCn2cnc3cc([N+](=O)[O-])ccc32)c1F | 32 | 512 (≈ 1270 µM) | 512 (≈ 1270 µM) | 1020 (≈ 2530 µM) |  | 2050 (≈ 5060 µM) | 512 (≈ 1270 µM) | 256 | 512 (≈ 1270 µM) | 512 (≈ 1270 µM) | 1020 (≈ 2530 µM)

From ChEMBL document CHEMBL4002610, “Design, synthesis and biological activity evaluation of novel 2,6-difluorobenzamide derivatives through FtsZ inhibition” (2017)
